The list is not random: actives were taken first. Their share in the collection is about 1.1%.
aDG glyco act: increases alpha dystroglycan glycosylation; 360,000 compounds, 0.22% hits; activation, % at 10 µM; Pro5-aDG cells, alpha-DG glycosylation AlphaScreen (IIH6); 0% Pro5, 100% B10-LARGE cell signal;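 active = activation of at least 8% versus controls, or a plate z-score of at least 8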;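 also: Pro5 are CHO cells carrying HIG-tagged alpha-DG that lacks glycosylation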
GRK2 aptamer HTS: blocks RNA aptamer binding to human GRK2; P25098; inhibition of aptamer binding, % at 10 µM; 330,000 compounds, 0.59% hits; AID 488847; bead flow cytometry, FAM-aptamer displacement from GRK2;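 active = inhibition of aptamer binding above 40%, roughly 3 SD of noise, on plates passing a quality check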;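 also: median bead fluorescence of bound FAM aptamer so fluorescent compounds give negative values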
proCasp3 act: procaspase-3 (human) activation; AID 463141; activation, % at 8.5 µM; 330,000 compounds, 0.11% hits; recombinant procaspase-3 D3A, Ac-DEVD-pNA absorbance 405 nm; P42574;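 active = activation above the mean of all tested compounds plus 3 SD, cut at about 21% in these data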;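 also: 0% = DMSO alone and 100% = DMSO wells spiked with extra 5 µM PC-3 D3A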
Target sequence (P42574 whole entry D9A/D28A/D175A): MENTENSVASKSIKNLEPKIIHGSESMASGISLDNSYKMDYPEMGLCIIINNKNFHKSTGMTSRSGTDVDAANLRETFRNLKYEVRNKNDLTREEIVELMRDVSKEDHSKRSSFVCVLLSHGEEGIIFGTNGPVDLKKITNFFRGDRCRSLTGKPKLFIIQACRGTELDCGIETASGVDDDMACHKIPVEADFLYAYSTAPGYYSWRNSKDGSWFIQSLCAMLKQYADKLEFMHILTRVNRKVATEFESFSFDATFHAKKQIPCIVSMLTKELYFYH
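Evaluation: percent activation relative to control range; Material: Procaspase-3 D3A mutant, all three cleavage aspartates alanine; Compound: single dose, 8.5 µM nominal compound, 0.8% DMSO; Replication: one well per compound; Signal: absorbance at 405 nm, 0 and 120 min; Schedule: 1 h preincubation plus 2 h reaction at 25 °C.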
proCasp7 act: counter-screen for procaspase-3 activators: activators of human procaspase-7; P55210; recombinant procaspase-7, Ac-DEVD-pNA absorbance 405 nm; D23A/D198A/D206A triple mutant, cannot self-cleave; scale: DMSO 0, 5 µM enzyme 100; activation, % at 8.5 µM; 330,000 compounds, 0.093% hits;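 active = percent activation above the screen-wide mean plus 3 SD, cut at about 25% in these data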
Target sequence (P55210 whole entry D23A/D198A/D206A): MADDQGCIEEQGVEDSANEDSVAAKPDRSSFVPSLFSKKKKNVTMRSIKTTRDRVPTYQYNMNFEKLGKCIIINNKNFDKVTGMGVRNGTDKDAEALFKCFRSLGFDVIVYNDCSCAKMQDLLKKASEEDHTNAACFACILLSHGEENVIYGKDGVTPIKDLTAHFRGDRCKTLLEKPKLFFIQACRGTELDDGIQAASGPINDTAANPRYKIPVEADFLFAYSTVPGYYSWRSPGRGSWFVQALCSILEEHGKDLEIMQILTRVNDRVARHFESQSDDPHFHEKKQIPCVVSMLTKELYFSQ
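Assay system: Uncleavable procaspase-7 mutant enzyme | Input: 2 µM procaspase-7 mutant as dispensed | Timing: 1 h compound preincubation, 2 h substrate cleavage, 25 °C | Repeats: One well per compound | Control set: DMSO wells as 0%, DMSO with 5 µM added PC-7 as 100% | Technique: Epi-absorbance of released pNA at 405 nm, two timepoints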
T cell modulator: T cell immune modulation candidate; 2C CD8+ T cell-vesicle binding, flow cytometry; stronger effect = lower value; 330,000 compounds, 0.068% hits; AID 2052; response (vesicle binding), % at 7 µM;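 active = response, share of CD8 T cells binding vesicles, and their 90th percentile fluorescence all below set limits, cut at about 80% in these data, passing the limit was not always enough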;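 also: values below 100% mean blocked vesicle binding to the CD8+ T cells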
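Incubation: binding step 1.5 h, 37 °C, antibody labelling 20 min, ice; system: murine 2C transgenic CD8+ T lymphocytes; technique: cytometric PE anti-B7-1 and Alexa647 anti-CD8 signals after 1% paraformaldehyde fixation; also added: QL9-charged Drosophila Ld/ICAM-1/B7-1 vesicles; control set: naked versus QL9-loaded vesicles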
CaV13 ICDI inh: Primary screen for inhibitors of IQ motif and Ca2+-dependent inactivation inhibitor domain binding in CACNA1D, Förster resonance energy transfer in living cells, … | 340,000 compounds, 0.098% hits | inhibition, % at 12.3 µM | HEK cells, CFP/YFP FRET ICDI-IQ, plate reader, 10 min; percent FRET-ratio fall versus neutral wells | AID 743397;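 active = mean replicate inhibition of at least 30% and at least 1% of replicates passing that level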;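 also: 0% = median of the neutral control wells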
procasp7 triplic: activates human procaspase-7, counter-screen for procaspase-3 activators; activation, % at 8.5 µM; 210 tested, under 10 active; shares compounds with proCasp3 act; AID 488941; recombinant procaspase-7, Ac-DEVD-pNA absorbance; asp23/198/206-to-Ala mutant, cannot self-cleave;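 active = mean activation above a set limit taken from an earlier procaspase-7 screen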;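 also: 0% = DMSO wells and 100% = DMSO plus 5 µM procaspase-7 enzyme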
procasp3 conf: confirmation of human procaspase-3 activators; AID 488954; 210 compounds, 10% hits; recombinant PC-3 D3A, Ac-DEVD-pNA absorbance 405 nm; 100% is higher-enzyme control; shares compounds with proCasp3 act; activation, % at 8.5 µM;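 active = mean activation above a set limit carried over from the earlier primary screen, cut at about 22% in these data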
The depositor's hits bear a star; . = no result shown.

SMILES	aDG glyco act	GRK2 aptamer HTS	proCasp3 act	proCasp7 act	T cell modulator	CaV13 ICDI inh	procasp7 triplic	procasp3 conf
O=C(Cc1ccc(S(=O)(=O)N2CCOCC2)s1)N1CCN(S(=O)(=O)c2ccc(Cl)cc2)CC1	1	0	9	-5	330	-5	.	.
O=C(CC1SCCNC1=O)Nc1cccc(C(F)(F)F)c1 (stereo not drawn)	0	0	67*	6	476	-4	1	4
Cn1c(N)nc2nc(CCc3ccccc3)c(=O)[nH]c2c1=O	0	1	22*	6	226	-5	-22	-14
Cc1ccc(-c2cn(S(=O)(=O)c3cccc4nsnc34)nc2N)cc1	0	0	23*	-2	216	-2	2	1
CNC(=O)c1c(O)c2cccc3c2n(c1=O)CC3	0	0	-2	3	179	.	.	.
O=C(O)c1cccc(NC(=O)c2cn(-c3ccccc3)nc2-c2ccncc2)c1	.	0	4	0	185	-2	.	.
COc1ccccc1Cc1c(-c2ccc(C)cc2)nc2ccc(C)cn12	.	.	.	.	.	-9	.	.
C#CCn1c(=NC(=O)c2cccs2)sc2cccc(OCC)c21	0	2	11	7	453	-3	.	.
Cc1c(CCC(=O)O)c(=O)oc2cc(O)ccc12	0	0	24*	21	263	-9	-21	-12
COc1cccc(-c2ncn(CCc3ccccc3OC)c2C(C)C)c1	0	.	.	.	.	-8	.	.
O=C(NC(=S)Nc1ccc2nc[nH]c2c1)c1ccccc1	0	0	0	-16	179	-2	.	.
CNc1ncnc2c1ncn2[C@H]1CN(Cc2cccnc2)C[C@@H](CO)O1	0	.	.	.	.	-3	.	.
CCCCOCC1CN(CCCC)S(=O)(=O)c2c(cccc2N2CCCC2)O1 (stereo not drawn)	.	.	.	.	.	-8	.	.
CCN(CCO)Cc1csc2cccc(Br)c12	0	1	-1	3	322	-2	.	.
CC(C)c1ccc(NC(=O)C2C3C=CC(CC3)C2C(=O)O)cc1 (stereo not drawn)	0	0	-4	-2	305	-21	.	.
CN(C)/C=N/C1=C(C#N)C(c2ccc(Br)cc2)c2ccc3ccccc3c2O1 (stereo not drawn)	0	0	29*	14	212	-5	-22	-10
CC(=O)Oc1ccc(C(=O)O)cc1OC(C)=O	0	1	4	-3	134	-8	.	.
CC(C)C[C@H](NC(=O)c1nccs1)C(=O)N1CCC[C@H]1C(=O)NCc1ccccc1	.	.	.	.	.	-10	.	.
N#Cc1ccc2nc(-c3ccc(CN4CCC(c5nc6ccccc6[nH]5)CC4)cc3)c(-c3ccccc3)nc2c1	.	.	.	.	.	-10	.	.
Cc1cc2nn(-c3cccc4ccccc34)nc2cc1N	0	0	22*	5	391	-9	5	24*
Cn1cc(C(=O)c2ccc(Cl)cc2Cl)cc1C(=O)N/N=C(\N)COc1ccc(Cl)cc1	0	3	-1	4	164	-2	.	.
c1ccc(C2=NN(c3ccccc3)C(c3ccco3)C2)cc1 (stereo not drawn)	0	1	26*	24	216	-5	-20	-15
O=C(O)c1nn(CCOc2ccccc2F)c(=O)c2ccccc12	0	0	22*	6	886	-4	0	3
COc1ccc(C2N(c3ccccn3)C(=O)C3CCCN32)c(OC)c1 (stereo not drawn)	0	7	0	3	899	-4	.	.
O=c1c2ccccc2c(-c2ccccc2)nn1-c1cc(Cl)cc(Cl)c1	0	0	22*	3	209	0	3	6
SMILES	aDG glyco act	GRK2 aptamer HTS	proCasp3 act	proCasp7 act	T cell modulator	CaV13 ICDI inh	procasp7 triplic	procasp3 conf
CCCCCCc1cc2cc(C(=O)OCC)c(=O)oc2cc1O	1	1	36*	20	519	13	-21	-13
O=C(N/N=C\c1c(O)ccc2ccccc12)c1ccc(O)cc1	0	5	21*	3	122	-2	-14	-15
CN1/C(=C/C(=O)c2ccc(Cl)cc2)Sc2cc3c(cc21)OCO3	0	0	40*	11	179	-8	-13	2
O=[N+]([O-])c1cccc(-c2ccc(CN3CCN(c4ccccc4)CC3)o2)c1	0	1	23*	-4	159	-20	-4	2
CCOC(=O)C1(CCCc2ccccc2)CCN(Cc2nccn2CC)CC1	5	0	2	0	189	-11	.	.
N=c1c(S(=O)(=O)c2ccccc2)cc2c(=O)n3ccccc3nc2n1C1CCCC1	0	0	30*	-17	172	16	-22	-14
CCOC(=O)N1CCN(C(=O)c2noc3c2COc2ccccc2-3)CC1	-1	0	-3	-3	238	-2	.	.
CC(Sc1nncs1)C(=O)Nc1ccc2c(c1)OCCO2 (stereo not drawn)	0	0	22*	3	278	-13	-1	7
CCCCn1c(N)c(N(CC)C(=O)c2cccc(S(=O)(=O)N3CCN(C)CC3)c2)c(=O)[nH]c1=O	0	0	24*	6	454	-6	4	7
O=C(CSc1nnnn1-c1ccccc1)Nc1ccc(Cl)cc1	0	3	27*	13	423	-5	1	4
O=C(CN1C(=O)/C(=C\c2ccccc2Br)Oc2ccccc21)NCCCN1CCOCC1	0	1	32*	25	198	-16	-18	-13
CN(C)CCCN(C(=O)c1ccc2c(c1)OCCO2)c1nc2cc3c(cc2s1)OCO3	0	0	-1	-3	0	-2	.	.
CC(=O)Oc1ccc(-c2cc3c(OC(C)=O)cc(OC(C)=O)cc3oc2=O)cc1	0	1	52*	9	396	.	-21	-14
O=C(Nc1ccc(Cl)cn1)C1CCCN(c2ncnc3c2nc2n3CCCCC2)C1 (stereo not drawn)	0	1	5	16	480	-2	.	.

Source: PubChem (several laboratories)
